Measured values collected from several papers.
Lines come from different studies, so protocols differ.
Target: Protein-tyrosine kinase 2-beta (PTK2B, Homo sapiens, UniProt Q14289)

| SMILES | effect on | technique | tested at | remaining binding |
| --- | --- | --- | --- | --- |
| CC1CCCN1c1nccc(-c2cnn3ncccc23)n1 (stereo not drawn) | binding | – | 1 µM | 100% |
| O=C(NCCCN1CCOCC1)c1ccc(Nc2nccc(-c3cc4ccccc4s3)n2)cc1 | binding | competition with immobilised ligand | 1 µM | 64% |
| CC(=O)c1c(NS(C)(=O)=O)c2cc(-c3ccc(Cl)cc3)c(-c3ccc(Cl)cc3Cl)nc2n(C)c1=O | cell-free assay | competition with immobilised ligand | 1 µM | 100% |
| C[C@@H](c1ccc(-n2cnc3c(N)ncnc32)cc1)N1CCc2nn(C)c(Cc3ccccc3)c2C1=O | binding | competition with immobilised ligand | 0.1 µM | 95% |
| CO[C@H]1CC[C@H](CNc2ccc(S(=O)(=O)NC(=O)c3ccc(N4CCN(CC5=C(c6ccc(Cl)cc6)CC(C)(C)CC5)CC4)cc3Oc3cnc4[nH]ccc4c3)cc2[N+](=O)[O-])CC1 | cell-free assay | competition with immobilised ligand | 1 µM | 87% |
| O=C(NCCCN1CCOCC1)c1ccc(Nc2ncc(Cl)c(-c3ccc(Cl)s3)n2)cc1 | binding | competition with immobilised ligand | 1 µM | 41% |
| COc1ccnn2ncc(-c3ccnc(N(C)C)n3)c12 | binding | – | 1 µM | 100% |
| C=CC(=O)N1CCC(C(=O)NCC(=O)N2CCN(c3nc(-c4cnc(N)nc4C(F)F)nc(N4CCOCC4)n3)CC2)CC1 | binding | competition with immobilised ligand | 1 µM | 100% |
| C[C@H]1CCN(c2nccc(-c3cnn4ncccc34)n2)C1 | binding | – | 1 µM | 100% |
| CNC(=O)[C@@H]1CC[C@@H](n2c(-c3ccc4cnccc4c3)nc3ccc(C(=O)NCc4cccc(C(N)=O)c4)cc32)C1 | binding | competition with immobilised ligand | 1 µM | 99% |
| NS(=O)(=O)c1cc(NC(=O)C2(c3ccccc3Cl)CC2)ccc1Oc1cccc(Cl)c1 | cell-free assay | competition with immobilised ligand | 1 µM | 91% |
| CN(CCCC(F)(F)F)c1nccc(-c2cnn3ncccc23)n1 | binding | – | 1 µM | 100% |
| COc1cnc(Nc2cccc(S(N)(=O)=O)c2)nc1N1CCN(c2ccccc2)CC1 | binding | competition with immobilised ligand | 1 µM | 89% |
| O=C(NC[C@@H]1[C@H]2CN(C(=O)OCc3cc(C(F)(F)F)cc(C(F)(F)F)c3)C[C@@H]12)c1ccc2[nH]nnc2c1 | cell-free assay | competition with immobilised ligand | 1 µM | 85% |
| O=C(NCC1CCOCC1)c1n[nH]cc1NC(=O)c1c(F)cccc1F | binding | competition with immobilised ligand | 1 µM | 100% |
| N[C@@H]1CCN(c2nccc(-c3cnn4ncccc34)n2)C1 | binding | – | 1 µM | 100% |
| FC(F)(F)Oc1cccc(-c2cnc3ccc(-c4ccncc4)nn23)c1 | cell-free assay | competition with immobilised ligand | 5 µM | 76% |
| O=C(O)[C@H]1[C@H](Cn2nnc3ccccc3c2=O)CC[C@@H]1C(=O)c1ccc(OCCC2CCOCC2)cc1 | cell-free assay | competition with immobilised ligand | 1 µM | 75% |
| Cc1cnc(Nc2ccc(C(=O)N3CCC(N4CCCC4)CC3)cc2)nc1-c1cc2ccccc2s1 | binding | competition with immobilised ligand | 1 µM | 28% |
| Cn1cc(Cl)c2c(Oc3c(F)cc(Nc4cc(Cl)nc(N)n4)cc3F)ccnc21 | cell-free assay | competition with immobilised ligand | 0.1 µM | 100% |
| CN(C)c1nccc(-c2cnc3ncccn23)n1 | binding | – | 1 µM | 92% |
